Test [1] concerns the target MAP kinase-activated protein kinase 2 (Homo sapiens) (UniProt P49137). In words: Binding affinity to wild-type human partial length MAPKAPK2 (V48 to D345 residues) expressed in bacterial expression system assessed as residual binding level at 1 uM by Kinomescan method relative to control. An outline of the steps: (§1)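 Kinome-wide competition binding screen against a panel of 468 purified kinases/mutants, with the test compound at a single concentration of 1 μM. Read-out is the relative binding activity of each kinase in the presence of compound.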

Test [2] has as its system Epidermal growth factor receptor (Homo sapiens), P00533 [UNDEFINED MUTATION]. In words: Binding affinity to human partial length EGFR L747-E749del/A750P mutant expressed in bacterial expression system assessed as residual binding level at 1 uM by Kinomescan method relative to control. The method in brief: (§2)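 Kinome-wide single-concentration binding screen (KINOMEscan) at 1 μM against a panel of 468 purified kinases and mutants. Read-out is relative binding of each kinase compared with control. Selectivity across the panel was summarised as an S(10) score.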

For test [3], the system named is Receptor-type tyrosine-protein kinase FLT3 (Homo sapiens), P36888 [UNDEFINED MUTATION]. Description: Binding affinity to human partial length FLT3 ITD/F691L double mutant expressed in bacterial expression system assessed as residual binding level at 1 uM by Kinomescan method relative to control. An outline of the steps:
as §2

Test [4] addresses Serine/threonine-protein kinase Nek9 (Homo sapiens) (UniProt Q8TD19). In words: Binding affinity to wild-type human partial length NEK9 (P32 to R328 residues) expressed in bacterial expression system assessed as residual binding level at 1 uM by Kinomescan method relative to control. An outline of the steps:
(§3)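 KINOMEscan competition binding against a panel of 468 purified kinases/mutants, compound tested at 1 μM; readout is relative binding activity versus control.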

In test [5] the target is Serine/threonine-protein kinase SIK2 (Homo sapiens) (UniProt Q9H0K1). Description: Binding affinity to wild-type human full length SIK2 (M1 to N926 residues) expressed in bacterial expression system assessed as residual binding level at 1 uM by Kinomescan method relative to control. An outline of the steps: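 KINOMEscan competition binding against 468 purified kinases/mutants, test compound at 1 µM; residual binding relative to control.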
Sequence of Serine/threonine-protein kinase SIK2 (Homo sapiens) (Q9H0K1 whole entry, looked up, the tested form may be a part): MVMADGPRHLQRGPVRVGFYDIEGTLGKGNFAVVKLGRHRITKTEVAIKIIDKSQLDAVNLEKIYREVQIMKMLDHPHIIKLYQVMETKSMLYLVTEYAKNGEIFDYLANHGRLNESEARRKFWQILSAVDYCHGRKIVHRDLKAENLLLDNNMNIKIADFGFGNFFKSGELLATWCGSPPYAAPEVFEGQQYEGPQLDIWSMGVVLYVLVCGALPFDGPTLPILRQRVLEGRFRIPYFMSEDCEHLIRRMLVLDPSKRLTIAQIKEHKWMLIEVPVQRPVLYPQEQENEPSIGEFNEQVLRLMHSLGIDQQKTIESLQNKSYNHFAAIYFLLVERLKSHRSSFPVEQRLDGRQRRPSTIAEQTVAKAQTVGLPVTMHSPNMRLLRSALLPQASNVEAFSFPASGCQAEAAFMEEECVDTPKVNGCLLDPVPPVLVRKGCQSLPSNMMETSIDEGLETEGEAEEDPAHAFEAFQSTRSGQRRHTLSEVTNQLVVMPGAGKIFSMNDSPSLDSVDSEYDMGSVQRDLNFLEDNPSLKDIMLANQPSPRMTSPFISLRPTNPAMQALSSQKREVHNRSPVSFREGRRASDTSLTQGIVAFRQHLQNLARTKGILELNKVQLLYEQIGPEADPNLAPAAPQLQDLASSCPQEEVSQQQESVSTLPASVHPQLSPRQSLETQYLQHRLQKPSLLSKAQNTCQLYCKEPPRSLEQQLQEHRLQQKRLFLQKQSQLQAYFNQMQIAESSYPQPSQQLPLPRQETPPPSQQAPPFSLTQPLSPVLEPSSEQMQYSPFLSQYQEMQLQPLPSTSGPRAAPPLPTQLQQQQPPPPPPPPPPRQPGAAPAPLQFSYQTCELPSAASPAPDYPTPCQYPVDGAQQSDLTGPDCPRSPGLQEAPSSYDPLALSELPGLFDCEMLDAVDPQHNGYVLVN

Test [6] has as its target Tyrosine-protein kinase Mer (Homo sapiens) (UniProt Q12866). In words: Binding affinity to wild-type human partial length MERTK (R557 to L884 residues) expressed in bacterial expression system assessed as residual binding level at 1 uM by Kinomescan method relative to control.
Test [7] deals with Platelet-derived growth factor receptor alpha (Homo sapiens, UniProt P16234).
Sequence of Platelet-derived growth factor receptor alpha (P16234 whole entry, the tested form may be a part): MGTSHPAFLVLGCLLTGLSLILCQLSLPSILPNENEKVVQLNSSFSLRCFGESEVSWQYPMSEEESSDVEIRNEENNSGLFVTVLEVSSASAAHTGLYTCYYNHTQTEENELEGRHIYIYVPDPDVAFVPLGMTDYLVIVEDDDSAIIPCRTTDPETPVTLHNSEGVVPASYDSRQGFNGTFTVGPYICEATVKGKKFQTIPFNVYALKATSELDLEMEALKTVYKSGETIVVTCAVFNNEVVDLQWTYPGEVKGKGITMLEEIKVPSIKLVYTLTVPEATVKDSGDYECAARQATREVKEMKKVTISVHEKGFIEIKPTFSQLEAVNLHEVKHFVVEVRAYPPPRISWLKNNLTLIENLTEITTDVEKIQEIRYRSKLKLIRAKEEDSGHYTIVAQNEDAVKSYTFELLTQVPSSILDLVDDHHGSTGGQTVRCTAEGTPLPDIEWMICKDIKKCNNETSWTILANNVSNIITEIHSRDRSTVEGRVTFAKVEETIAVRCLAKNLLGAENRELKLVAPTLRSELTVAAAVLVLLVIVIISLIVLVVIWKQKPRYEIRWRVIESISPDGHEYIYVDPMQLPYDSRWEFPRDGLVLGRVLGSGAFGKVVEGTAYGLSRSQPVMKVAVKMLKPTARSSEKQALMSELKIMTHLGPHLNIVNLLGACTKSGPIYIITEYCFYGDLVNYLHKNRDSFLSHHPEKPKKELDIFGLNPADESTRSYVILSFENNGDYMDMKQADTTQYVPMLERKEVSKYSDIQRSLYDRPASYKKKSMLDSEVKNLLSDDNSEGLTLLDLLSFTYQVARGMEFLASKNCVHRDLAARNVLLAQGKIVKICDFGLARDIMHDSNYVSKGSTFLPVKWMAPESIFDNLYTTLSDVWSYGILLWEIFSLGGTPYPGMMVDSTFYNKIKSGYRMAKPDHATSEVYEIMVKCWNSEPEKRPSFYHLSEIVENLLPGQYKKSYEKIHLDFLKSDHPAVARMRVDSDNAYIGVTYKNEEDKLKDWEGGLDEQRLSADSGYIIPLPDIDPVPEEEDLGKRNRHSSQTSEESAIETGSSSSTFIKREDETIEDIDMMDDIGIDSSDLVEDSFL
Test [8] deals with Phosphatidylinositol 4-phosphate 5-kinase type-1 gamma (Homo sapiens) (UniProt O60331). In words: Binding affinity to wild-type human partial length PIP5K1C (M1 to T668 residues) expressed in mammalian expression system assessed as residual binding level at 1 uM by Kinomescan method relative to control. An outline of the steps: as §3
The subject of test [9] is Mast/stem cell growth factor receptor Kit (Homo sapiens), P10721 [V559D,V654A]. Description: Binding affinity to human partial length KIT V559D/V654A double mutant (Y545 to D952 residues) expressed in bacterial expression system assessed as residual binding level at 1 uM by Kinomescan method relative to control. The method in brief: as §2
Test [10] deals with Tyrosine-protein kinase Fyn (Homo sapiens) (UniProt P06241). Description: Binding affinity to wild-type human partial length FYN (T243 to L534 residues) expressed in bacterial expression system assessed as residual binding level at 1 uM by Kinomescan method relative to control. The method in brief:
as §1

Sequence of Tyrosine-protein kinase Mer (Homo sapiens) (Q12866 whole entry, the tested form may be a part): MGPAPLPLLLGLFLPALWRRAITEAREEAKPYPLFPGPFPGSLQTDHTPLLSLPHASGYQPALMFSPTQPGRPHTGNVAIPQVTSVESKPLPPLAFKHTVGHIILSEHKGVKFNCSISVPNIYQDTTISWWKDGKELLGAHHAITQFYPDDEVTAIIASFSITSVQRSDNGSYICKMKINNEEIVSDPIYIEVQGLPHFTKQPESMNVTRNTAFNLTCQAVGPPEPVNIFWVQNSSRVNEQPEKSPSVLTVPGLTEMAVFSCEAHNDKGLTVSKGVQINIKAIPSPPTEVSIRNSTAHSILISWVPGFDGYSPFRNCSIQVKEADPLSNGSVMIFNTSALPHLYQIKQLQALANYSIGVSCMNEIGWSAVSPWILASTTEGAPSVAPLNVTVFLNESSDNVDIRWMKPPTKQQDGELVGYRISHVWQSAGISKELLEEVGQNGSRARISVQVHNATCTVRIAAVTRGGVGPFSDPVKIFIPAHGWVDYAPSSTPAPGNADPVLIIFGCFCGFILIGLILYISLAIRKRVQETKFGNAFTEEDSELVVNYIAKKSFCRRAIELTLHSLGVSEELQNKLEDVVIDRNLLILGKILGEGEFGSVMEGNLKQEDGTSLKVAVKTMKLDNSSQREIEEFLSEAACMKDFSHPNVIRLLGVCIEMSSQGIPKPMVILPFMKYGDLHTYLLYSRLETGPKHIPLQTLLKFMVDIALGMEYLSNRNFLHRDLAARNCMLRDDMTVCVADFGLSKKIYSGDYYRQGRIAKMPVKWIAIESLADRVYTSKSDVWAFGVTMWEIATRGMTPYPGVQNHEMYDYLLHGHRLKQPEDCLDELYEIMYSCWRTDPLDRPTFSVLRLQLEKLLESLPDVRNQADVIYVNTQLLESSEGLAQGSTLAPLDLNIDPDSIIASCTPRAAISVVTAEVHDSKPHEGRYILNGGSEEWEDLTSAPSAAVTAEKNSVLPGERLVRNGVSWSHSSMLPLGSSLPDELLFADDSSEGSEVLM
Sequence of Tyrosine-protein kinase Fyn (Homo sapiens) (P06241 2-537 limits assumed): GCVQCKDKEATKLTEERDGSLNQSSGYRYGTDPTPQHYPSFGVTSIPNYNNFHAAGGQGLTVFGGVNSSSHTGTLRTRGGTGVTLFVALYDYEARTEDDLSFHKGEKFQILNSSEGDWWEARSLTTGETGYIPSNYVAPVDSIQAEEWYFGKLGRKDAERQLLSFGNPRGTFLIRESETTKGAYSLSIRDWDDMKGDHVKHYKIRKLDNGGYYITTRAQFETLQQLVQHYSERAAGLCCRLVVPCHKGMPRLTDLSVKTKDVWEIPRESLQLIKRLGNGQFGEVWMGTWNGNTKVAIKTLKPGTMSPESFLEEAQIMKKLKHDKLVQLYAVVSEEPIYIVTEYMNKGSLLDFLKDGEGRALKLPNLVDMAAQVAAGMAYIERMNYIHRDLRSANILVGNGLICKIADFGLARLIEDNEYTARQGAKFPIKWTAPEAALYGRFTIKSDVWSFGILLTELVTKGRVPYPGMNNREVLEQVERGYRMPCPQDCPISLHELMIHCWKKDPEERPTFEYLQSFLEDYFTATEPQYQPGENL
Sequence of Serine/threonine-protein kinase Nek9 (Homo sapiens) (Q8TD19 whole entry, the tested form may be a part): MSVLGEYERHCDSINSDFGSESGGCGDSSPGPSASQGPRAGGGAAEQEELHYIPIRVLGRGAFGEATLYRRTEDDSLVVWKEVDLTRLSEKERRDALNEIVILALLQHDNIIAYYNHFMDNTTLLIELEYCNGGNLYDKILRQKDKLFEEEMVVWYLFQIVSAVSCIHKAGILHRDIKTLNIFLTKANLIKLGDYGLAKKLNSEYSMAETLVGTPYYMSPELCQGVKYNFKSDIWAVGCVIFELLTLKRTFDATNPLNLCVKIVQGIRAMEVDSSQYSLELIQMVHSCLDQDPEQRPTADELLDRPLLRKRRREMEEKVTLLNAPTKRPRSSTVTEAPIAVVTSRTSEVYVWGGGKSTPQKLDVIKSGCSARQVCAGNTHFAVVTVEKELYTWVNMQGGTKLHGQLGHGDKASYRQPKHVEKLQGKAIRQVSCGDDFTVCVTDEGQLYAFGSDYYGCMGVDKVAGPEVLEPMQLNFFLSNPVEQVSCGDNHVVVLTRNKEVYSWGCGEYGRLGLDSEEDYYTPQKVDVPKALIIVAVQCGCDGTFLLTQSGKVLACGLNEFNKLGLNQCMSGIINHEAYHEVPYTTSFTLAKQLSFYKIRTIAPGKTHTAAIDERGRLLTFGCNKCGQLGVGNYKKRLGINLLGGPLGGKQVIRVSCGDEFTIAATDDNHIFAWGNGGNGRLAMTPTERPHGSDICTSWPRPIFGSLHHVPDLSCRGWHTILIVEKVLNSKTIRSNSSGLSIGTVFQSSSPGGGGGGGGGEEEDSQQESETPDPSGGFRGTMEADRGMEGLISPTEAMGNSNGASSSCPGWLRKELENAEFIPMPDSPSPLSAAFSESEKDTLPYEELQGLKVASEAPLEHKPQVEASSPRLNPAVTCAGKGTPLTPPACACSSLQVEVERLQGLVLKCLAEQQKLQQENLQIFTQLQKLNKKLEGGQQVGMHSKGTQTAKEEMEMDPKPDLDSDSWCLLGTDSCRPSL
Sequence of MAP kinase-activated protein kinase 2 (Homo sapiens) (P49137 whole entry, looked up, the tested form may be a part): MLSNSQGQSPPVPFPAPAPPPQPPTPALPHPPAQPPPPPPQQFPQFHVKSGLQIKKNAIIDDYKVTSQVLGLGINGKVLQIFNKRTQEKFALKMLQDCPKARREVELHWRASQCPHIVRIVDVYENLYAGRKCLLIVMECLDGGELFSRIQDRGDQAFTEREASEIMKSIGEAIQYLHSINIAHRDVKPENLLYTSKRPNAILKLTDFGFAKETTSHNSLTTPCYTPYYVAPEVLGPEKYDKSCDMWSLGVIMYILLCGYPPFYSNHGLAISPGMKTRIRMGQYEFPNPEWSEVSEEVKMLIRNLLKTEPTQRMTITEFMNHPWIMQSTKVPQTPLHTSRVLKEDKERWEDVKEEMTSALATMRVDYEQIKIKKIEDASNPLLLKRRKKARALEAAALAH

For `Cc1ccc(NC(=O)c2ccc(CN(CCN(C)C)C(=O)c3cccnc3)cc2)cc1Nc1nccc(-c2cccnc2)n1`, the Activity amounted to 92% in [1]; 77% in test [2]; 100% in test [3]; 92% in test [4]; 87% in test [5]; 100% in test [6]. Besides, the results for the Activity in [8], in test [9] and in test [10] were 83%, 25% and 80%, respectively. It took 0.034 µM to inhibit growth in test [7] by half (GI50).

(Values after ChEMBL document CHEMBL4229344 (Eur J Med Chem, 2018).)
